Screening results: PubChem BioAssay, several laboratories
In the library only some 1.5% were active in any assay of this set; here they are far more common.
Casp6 inh – inhibitors of human caspase-6. purified caspase-6, Z-VEID-R110 cleavage fluorescence. inhibition, % at 12.5 µM. hit rate 0.53% among 350,000;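 active = mean inhibition across replicates at least about 35%, with every replicate also reaching that limit, limit read from the data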;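 also: 0% = median of neutral control wells and 100% = no fluorescence left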
NSD2 HMT inh – inhibitors of human histone methyltransferase NSD2; inhibition, % at 12.5 µM; hit rate 0.54% among 310,000; O96028; NSD2 peptide methylation, AlphaScreen, 120 min
DNMT1 block – DNMT1 (human) enzyme inhibition. P26358. DNMT1 molecular beacon, Hinp1I cleavage, fluorescence. inhibition (reported as % activation of signal), % at 10 µM. hit rate 0.83% among 360,000. AID 588458
Target sequence (P26358 504-1616 limits assumed): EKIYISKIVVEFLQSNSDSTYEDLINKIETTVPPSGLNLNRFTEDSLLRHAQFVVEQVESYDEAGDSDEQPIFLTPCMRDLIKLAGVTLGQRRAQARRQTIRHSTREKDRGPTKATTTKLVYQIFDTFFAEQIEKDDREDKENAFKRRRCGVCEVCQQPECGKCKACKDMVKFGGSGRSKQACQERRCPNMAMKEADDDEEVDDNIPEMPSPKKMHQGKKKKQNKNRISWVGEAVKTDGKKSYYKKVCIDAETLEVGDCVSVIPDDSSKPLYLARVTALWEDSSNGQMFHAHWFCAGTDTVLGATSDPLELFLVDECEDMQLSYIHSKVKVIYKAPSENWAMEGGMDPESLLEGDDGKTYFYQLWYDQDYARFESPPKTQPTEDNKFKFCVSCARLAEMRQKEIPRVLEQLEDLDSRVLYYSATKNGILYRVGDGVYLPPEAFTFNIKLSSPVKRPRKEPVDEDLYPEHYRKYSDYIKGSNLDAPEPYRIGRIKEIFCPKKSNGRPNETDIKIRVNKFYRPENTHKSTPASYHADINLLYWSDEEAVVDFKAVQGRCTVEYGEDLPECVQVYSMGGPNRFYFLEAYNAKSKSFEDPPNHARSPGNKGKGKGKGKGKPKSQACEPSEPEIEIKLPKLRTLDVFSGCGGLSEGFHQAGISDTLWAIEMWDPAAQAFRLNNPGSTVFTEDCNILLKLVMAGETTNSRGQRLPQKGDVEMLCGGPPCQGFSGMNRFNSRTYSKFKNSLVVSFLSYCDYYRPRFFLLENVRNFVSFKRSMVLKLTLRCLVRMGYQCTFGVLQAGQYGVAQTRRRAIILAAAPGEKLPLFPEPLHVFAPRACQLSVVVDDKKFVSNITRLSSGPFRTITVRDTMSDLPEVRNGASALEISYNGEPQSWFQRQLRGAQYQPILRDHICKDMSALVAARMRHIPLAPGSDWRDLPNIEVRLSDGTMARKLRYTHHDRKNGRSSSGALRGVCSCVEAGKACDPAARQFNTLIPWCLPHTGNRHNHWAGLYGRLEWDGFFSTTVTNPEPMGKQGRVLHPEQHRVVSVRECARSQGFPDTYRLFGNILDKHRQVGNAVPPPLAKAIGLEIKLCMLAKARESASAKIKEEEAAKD
NS3 helicase inh – blocks Hepatitis C virus NS3 helicase unwinding; NS3 helicase DNA unwinding, Cy5 molecular beacon fluorescence; inhibition, % at 10.9 µM; hit rate 0.56% among 290,000; AID 1800;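 active = inhibition above the mean of all tested compounds plus 3 SD, set per campaign, cut at about 35% in these data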;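 also: 0% = DMSO wells and 100% = thioflavine S control wells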
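Assay system: hepatitis C virus NS3 helicase domain fragment enzyme. Also added: annealed dual-labelled DNA beacon duplex, ATP-started. Timing: 1 h reaction at 25 °C, ATP-initiated. Technique: Cy5 fluorescence at 0 and 60 min, beacon hairpin quenching. Evaluation: % inhibition of unwinding. Replication: one well per compound.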
Alpha artifact – AlphaScreen assay artifact in NSD2 counter-screen; shares compounds with NSD2 HMT inh; AC35, µM (doses to about 10 µM), without a hit: at the top dose activity change, negative = signal loss; hit rate 9.4% among 1,500; AlphaScreen artifact counterscreen, preloaded methylated H4 peptide; call rule not given here
* marks the source's active call; other numbers are inactive results; x = no result shown; + = active, no number. Rule as the data show it, unless noted: active = inhibition above about 50%; inactive = the rest.

SMILES	Casp6 inh	NSD2 HMT inh	DNMT1 block	NS3 helicase inh	Alpha artifact
Cc1nc(N/N=C/c2ccc(O)cc2O)cc(N2CCOCC2)n1	-2	10	-2	1	x
CSc1ccccc1NC(=O)c1cc(-c2ccco2)on1	-1	-1	-7	8	x
O=C(/C=C/c1ccco1)c1ccccc1O	13	-2	0	8	x
O=C1CC(=O)Nc2cc(S(=O)(=O)Nc3ccc(Cl)c(C(F)(F)F)c3)ccc2N1	3	52*	-1	-1	-1%
CCCCc1ccc(NC(=O)CSc2nc(=O)n(CCN(CC)CC)c3c2CCCC3)cc1	16	66*	-2	x	-3%
O=C(Nc1cc(C(F)(F)F)ccc1N1CCCC1)C1CC(=O)N(Cc2ccccc2)C1 (stereo not drawn)	-3	56*	2	x	-1%
CNc1ccc(Br)cc(C(=O)/C=C/c2cccc(OC)c2OC)c1=O	x	51*	23	32	-8%
O=C(CCN1CCCCC1)N[C@@H]1CC[C@H](CCNS(=O)(=O)c2ccc(Cl)cc2)O[C@H]1CO	1	x	x	x	x
CC(C)NC(=O)N(C)C[C@@H]1Oc2ccc(NC(=O)Nc3ccccc3)cc2C(=O)N([C@@H](C)CO)C[C@H]1C	3	x	x	x	x
Oc1cccc(/C=N/Nc2ncnc3c2ncn3Cc2ccccc2)c1	x	1	-5	4	x
Cc1ccc(S(=O)(=O)N(C)C[C@@H]2OCCCC[C@H](C)Oc3ccc(NC(=O)Nc4ccc5c(c4)OCO5)cc3C(=O)N([C@@H](C)CO)C[C@H]2C)cc1	-1	x	x	x	x
CO[C@H]1CN(C)C(=O)c2cccc(C#N)c2OC[C@@H]2O[C@H](CC[C@H]2OC)CCN(C)C(=O)[C@@H]1C	-162	x	x	x	x
Cc1c(NC(=O)CN2C(=O)C(=O)c3ccccc32)c(=O)n(-c2ccccc2)n1C	0	56*	-2	-5	-3%
CC(=O)c1ccc(NC(=O)CN2C(=O)/C(=C/C(C)=C/c3ccccc3)SC2=S)cc1	-3	-4	-15	12	x
Nc1nc(Nc2ccccc2F)nc(NCCO)c1[N+](=O)[O-]	1	60*	-1	9	1%
COc1ccc(CCC(=O)Nc2ccc(S(=O)(=O)Nc3nccc(C)n3)cc2)cc1	58*	76*	4	2	5%
NC(=O)c1oc2ccc(Cl)cc2c1N	x	95*	3	2	-2%
c1ccc(-c2cc(-c3ccccc3)n3ncnc3n2)cc1	3	50*	-2	-7	-1%
C[C@H]1CN([C@@H](C)CO)C(=O)Cc2cc(NS(=O)(=O)c3ccc(Cl)cc3)ccc2O[C@@H]1CN(C)C(=O)NC1CCCCC1	0	x	x	x	x
Clc1cccc(N2CCN(CCCN3CCN(c4ccccc4)CC3)CC2)c1	-2	53*	0	x	-17%
CC(C)(C#N)NC(=O)C1CCCN1S(=O)(=O)c1ccc2ccccc2c1 (stereo not drawn)	-3	109*	-1	2	-2%
Cc1oc(-c2cccs2)nc1CN1CCN(C2CCCC2)C(CCO)C1 (stereo not drawn)	-7	52*	0	-10	-2%
COc1ccc(OC)c(/C=N\NC(=O)c2cc3c(ccc4ccccc43)o2)c1	-4	x	6	36	x
CN(C)/C=C1\C=C2C(=O)c3ccccc3N2C1=O	-1	144*	+	3	-3%
O=C(CSc1nc2ccccc2c(=O)n1-c1ccccc1)N1CCCc2ccccc21	x	20	4	-10	x
SMILES	Casp6 inh	NSD2 HMT inh	DNMT1 block	NS3 helicase inh	Alpha artifact
O=C(O)CC1S/C(=N/N=C/c2ccc(-c3ccc(Cl)cc3[N+](=O)[O-])o2)NC1=O (stereo not drawn)	x	60*	-20	23	-8%
O=C(Cc1csc(N2CCOCC2)n1)N/N=C/c1ccc(O)c(O)c1O	19	77*	19	21	-9%
CCCCNC(=O)NC1(C(F)(F)F)Oc2ccccc2O1	x	-1	-1	-5	x
CCOC(=O)c1sc(NC(=O)COc2ccc3c(c2)OCO3)nc1C	-5	114*	1	-7	-2%
CCC(=O)N(C)C[C@@H]1Oc2ncc(C#CC(C)(C)O)cc2C(=O)N([C@@H](C)CO)C[C@H]1C	2	x	x	x	x
COCCN1CC(=O)N2C(c3cccc(C)c3)c3[nH]c4ccccc4c3C[C@H]2C1=O (stereo partly drawn)	3	52*	7	-21	-7%
Cc1cc(=O)[nH]c(COc2ccccc2)n1	x	55*	4	10	-5%
CN1CCN(C(=O)c2cc3c(c(-c4cccc(-c5cc6ccccc6o5)c4)n2)[C@H](CCO)N(S(=O)C(C)(C)C)C3)CC1 (stereo partly drawn)	-1	x	-20	x	x
C[C@H](CO)N1C[C@H](C)[C@@H](CN(C)C(=O)C2CCC2)Oc2cc(C3=CCCC3)ccc2S1(=O)=O	0	x	x	x	x
N#Cc1cccc(-c2ccc(C3[C@H]4CNC[C@@H]3N4C(=O)Nc3ccccc3F)cc2)c1 (stereo partly drawn)	2	x	x	x	x
CC(C)NC(=O)Nc1ccc2c(c1)C(=O)N([C@H](C)CO)C[C@@H](C)[C@H](CN(C)C(=O)CCC(F)(F)F)OCCCC[C@@H](C)O2	1	x	x	x	x
Brc1ccc(-c2nn3c(-c4ccccn4)nnc3s2)o1	x	0	8	-3	x
C[C@H](CO)N1C[C@H](C)[C@H](CN(C)Cc2ccc(C(=O)O)cc2)Oc2ccc(NC(=O)Cc3ccccc3)cc2C1=O	2	x	x	x	x
COc1ccc2c3c([nH]c2c1)[C@H](CO)N(C(C)=O)CC31CCN(C(=O)CN2CCOCC2)CC1	3	x	x	x	x
Nn1c(SCc2ccc(F)cc2)nnc1-c1ccncc1	1	-3	6	0	x
CC1CCN(C2=C(NS(=O)(=O)c3ccccc3)C(=O)c3ccccc3C2=O)CC1	11	49	-7	-2	x
COCCN(C(=O)COC(=O)Cc1cccc2ccccc12)c1c(N)n(Cc2ccccc2)c(=O)[nH]c1=O	3	-1	-1	-12	x
Cc1noc(C)c1NC(=O)Nc1ccc2c(c1)CC(=O)N([C@H](C)CO)C[C@@H](C)[C@H](CN(C)S(=O)(=O)c1c(C)noc1C)O2	-2	x	x	x	x
O=C(Nc1ccc(S(=O)(=O)Nc2nccs2)cc1)C1CC(=O)N(c2ccc(Cl)cc2)C1 (stereo not drawn)	-1	2	-1	-12	x
O=C(COC(=O)c1ccccc1F)NC1CC1	1	52*	0	x	2%
